Source: PubChem BioAssay (several laboratories)
Only some compounds are listed: those with a hit (about 5.3% of all), similar ones and a draw of the others.
Calb FLC: affects C. albicans growth with fluconazole; C. albicans CaCi-2 (fluconazole-resistant clinical isolate) + fluconazole, Alamar Blue growth, 48 h; growth inhibition, % (test concentration not listed); 300,000 compounds, 0.57% hits; AID 1979;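 active means growth inhibition above about 58% in most replicates, limit read from the data, passing the limit was not always enough; inconclusive means exactly half the replicates above a set limit; inactive means most replicates below a set limit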;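 further: all wells also contain fluconazole at 8 µg/ml as a sub-toxic cotreatment; 0% = median of DMSO wells and 100% = median of geldanamycin control wells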
NALP3 yeast inh: NALP3 inhibition in yeast | 330,000 compounds, 0.39% hits | inhibition, % at 10 µM | AID 2825 | Yeast reconstituted NLRP3/ASC/caspase-1, beta-gal luminescence, 24 h;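 active means inhibition of 50% or more; inactive means inhibition below 50%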;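 further: plate controls were induced DMSO wells for no effect and uninduced yeast grown without galactose for full effect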
Beta apoptosis: blocks beta cell apoptosis; INS-1E cytokine-induced death, ATP luminescence, 48 h; percent of positive-control rescue, neutral wells zero; protection from apoptosis, % (concentration not given with the values); 300,000 compounds, 0.8% hits;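 active means Every replicate reaches about 75%, or at least half do and their mean reaches it too, limit read from the data; inconclusive means At least half of replicates reach the limit but their mean does not; inactive means Under half of replicates reach the limit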;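 further: 0% = cytokine-treated negative control wells and 100% = positive control rescue; higher means more ATP so stronger rescue from cytokine killing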
T cruzi inh: T. cruzi replication inhibition. T. cruzi beta-gal in NIH3T3, luminescence, 90 h. inhibition, % (no concentration beside the values). 300,000 compounds, 1.4% hits. AID 1885;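 active means mean inhibition across valid replicates above about 55%, limit read from the data; inconclusive means mean below that limit but half or more replicates reach it; inactive means mean below it, under half of replicates reach it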;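 further: signal also drops with host cell toxicity which is not excluded here; 0% = plate median of DMSO wells and 100% = zero luminescence signal; higher percent means less beta-gal luminescence so fewer parasites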
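Material: NIH/3T3 host cells with β-galactosidase reporter T. cruzi; Input: 5,000 host fibroblasts per well; Medium: DMEM, 2% fetal bovine serum; Compound: 50 nL DMSO compound solution per well; Schedule: 3 h host attachment, then at least 90 h co-culture; Detection: luminescent β-galactosidase signal after 60 min lysis.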
Mdm2 MdmX PPI: disrupts the human Mdm2-MdmX interaction | inhibition, % at 8 µM | SaOS-2 split-luciferase Mdm2/MdmX complementation, luminescence | AID 485346 | 330,000 compounds, 3% hits;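 active means inhibition of at least 50% at 8 µM in the primary screen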
Target sequence (O15151 whole entry, looked up): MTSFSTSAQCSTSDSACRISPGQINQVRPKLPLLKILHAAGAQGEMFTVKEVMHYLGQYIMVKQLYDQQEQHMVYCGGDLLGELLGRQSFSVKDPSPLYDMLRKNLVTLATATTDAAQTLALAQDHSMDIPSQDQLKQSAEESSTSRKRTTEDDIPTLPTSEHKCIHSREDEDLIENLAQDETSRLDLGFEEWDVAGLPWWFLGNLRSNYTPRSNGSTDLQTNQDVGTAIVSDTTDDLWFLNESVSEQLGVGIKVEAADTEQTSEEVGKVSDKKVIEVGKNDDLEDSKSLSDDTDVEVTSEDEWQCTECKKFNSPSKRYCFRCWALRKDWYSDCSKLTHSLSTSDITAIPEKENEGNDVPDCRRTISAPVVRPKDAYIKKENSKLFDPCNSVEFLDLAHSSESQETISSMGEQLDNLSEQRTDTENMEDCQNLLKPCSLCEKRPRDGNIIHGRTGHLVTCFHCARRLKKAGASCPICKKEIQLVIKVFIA
Target sequence (Q00987 whole entry, looked up): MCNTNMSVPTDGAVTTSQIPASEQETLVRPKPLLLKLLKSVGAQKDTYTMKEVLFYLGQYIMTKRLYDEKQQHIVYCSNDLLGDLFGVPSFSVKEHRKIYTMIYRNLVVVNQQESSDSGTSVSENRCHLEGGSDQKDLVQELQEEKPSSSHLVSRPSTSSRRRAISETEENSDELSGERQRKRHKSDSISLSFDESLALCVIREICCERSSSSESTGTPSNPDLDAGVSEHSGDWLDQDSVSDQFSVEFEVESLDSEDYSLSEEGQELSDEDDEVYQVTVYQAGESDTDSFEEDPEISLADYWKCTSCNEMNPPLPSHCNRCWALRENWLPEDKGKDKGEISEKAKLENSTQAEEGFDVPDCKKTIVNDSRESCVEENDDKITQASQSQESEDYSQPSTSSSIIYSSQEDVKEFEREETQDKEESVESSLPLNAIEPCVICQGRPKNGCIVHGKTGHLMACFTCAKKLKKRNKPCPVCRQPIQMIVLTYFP
CSC inhib: cancer stem cell inhibition | cancer stem cell-like cells viability, luminescence | 300,000 compounds, 1.1% hits | AID 2717 | inhibition, % at 7.5 µM; in the data active means inhibition above about 75%; inconclusive means no clear call, values can overlap the other calls; tested in HMLE shEcad cells
Mdm2 MdmX conf: confirmation of human Mdm2/MdmX interaction inhibitors; shares compounds with Mdm2 MdmX PPI; Mdm2-MdmX binding, luminescent assay; inhibition, % at 8 µM; 10,000 compounds, 55% hits; AID 489028; in the data active means inhibition above about 40%
FLuc counter: inhibits full-length luciferase, flagging false Mdm2/MdmX hits; shares compounds with Mdm2 MdmX PPI; SaOS-2 full-length luciferase counterscreen, luminescence; inhibition, % at 8 µM; 6,200 compounds, 77% hits; AID 504607;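 active means mean inhibition at 8 µM reaching about 37%, which flags the compound as non-specific, limit read from the data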;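 further: p53-null SaOS-2 cells with luciferase driven by a doxycycline-inducible promoter; compound on cells about two nights before reading with doxycycline added after day one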
The depositor's hits bear a star; ? = inconclusive; nt = no result shown; ! = not confirmed by another sample.

SMILES	Calb FLC	NALP3 yeast inh	Beta apoptosis	T cruzi inh	Mdm2 MdmX PPI	CSC inhib	Mdm2 MdmX conf	FLuc counter
Cc1cc(OC2CCCCC2)nc(NCc2ccccc2)n1	-6	2	nt	2	50*	44	31	nt
COc1cc(C(=O)OCCCN2CCCN(CCCOC(=O)c3cc(OC)c(OC)c(OC)c3)CC2)cc(OC)c1OC	1	18	nt	32	61*	-7	41*	86*
O=C(O)c1cccc(NC(=S)N/N=C/c2ccccn2)c1	64	20	-7	9	35	3	nt	nt
CCCNc1nc2ccccc2n2c(C)nnc12	2	13	-10	0	58*	-2	33	nt
Cc1ccccc1NC1=C/C(=N\S(=O)(=O)c2cccs2)c2ccccc2C1=O	34	16	98*	57*	73*	-8	100*	51*
COc1ccccc1C(=O)Nc1nc2ccc(S(C)(=O)=O)cc2s1	-5	5	7	1	53*	0	-6	nt
O=C(NNS(=O)(=O)c1ccccc1[N+](=O)[O-])c1ccccc1[N+](=O)[O-]	21	0	-20	2	-24	-6	nt	nt
CN(CC(=O)Nc1ccccc1Cl)C(=O)COC(=O)c1nc(Cl)c(Cl)c(Cl)c1Cl	5	28	0	?	78*	30	41*	31
O=S(c1ccc2ccccc2c1)c1cnns1 (centres undefined)	nt	20	-24	nt	57*	40	28	nt
CCN(CC)c1ccc2cc(-c3nc4ccccc4n3C)c(=O)oc2c1	1	nt	40	20	nt	40	nt	nt
CCC(C)Sc1ccc(-c2nc3ccc(Cl)cn3c2NCc2ccccc2)cc1 (centres undefined)	nt	11	55	nt	-26	9	nt	nt
Cn1c(N)c(S(=O)(=O)N2CCN(c3ccccc3F)CC2)c(=O)n(C)c1=O	0	16	-2	0	36	-16	nt	nt
COC(=O)c1ccc(C(=O)Nc2cc(Cl)ccc2Cl)cc1NC(=O)c1ccc(N(C)C)cc1	-6	-15	-15	-6	70*	1	7	nt
CCc1ccc(Nc2n[n+](-c3ccccc3)c(-c3c(Cl)cccc3Cl)s2)cc1	20	11	108*	59*	100*	109*	96*	56*
CCC(c1nnnn1CCc1ccccc1)N(Cc1ccco1)Cc1cc2cc(C)cc(C)c2[nH]c1=O (centres undefined)	26	8	22	13	47	16	nt	nt
CCc1c(C2(O)CCCCC2)[nH]c2ccc(C(F)(F)F)cc12	-13	25	20	10	82*	84*	37	nt
CC(O)CNCCNCc1c(OCc2ccccc2)ccc2ccccc12 (centres undefined)	-26	35	6	22	31	13	nt	nt
Cc1cc(C)c(C#N)c(SCC(=O)Nc2ccccc2C)n1	4	22	2	-4	-46	6	nt	nt
Cc1ccc2cccc(NC(=O)c3ccc(Br)o3)c2n1	-10	6	0	2	61*	nt	63*	55*
CCC(CC)NC(=O)COC(=O)CCC(=O)c1cccs1	7	-15	3	-4	-29	nt	nt	nt
CN1CC(c2ccccc2)C2(SC(=S)N(Cc3ccco3)C2=O)C12C(=O)Nc1ccccc12 (centres undefined)	-7	21	4	41	76*	104*	54*	51*
Cc1ccc(-c2nn3c(C)nnc3c3ccccc23)cc1S(=O)(=O)N(C)CCO	15	-5	-7	7	53*	17	13	nt
Cc1ccc2nc(NC(=O)C3CCCN(S(=O)(=O)c4cccc5nsnc45)C3)sc2c1 (centres undefined)	12	20	13	17	38	nt	nt	nt
COc1ccccc1CNC(=O)COC(=O)c1ccncc1	nt	7	3	nt	11	-20	nt	nt
Cc1cc(-c2n[nH]c(=S)n2Cc2ccco2)n(C)n1	-9	7	-4	-21	62*	-27	11	nt
SMILES	Calb FLC	NALP3 yeast inh	Beta apoptosis	T cruzi inh	Mdm2 MdmX PPI	CSC inhib	Mdm2 MdmX conf	FLuc counter
Clc1ccc2c(c1)C(N1CCNCC1)Cc1ccccc1S2 (centres undefined)	nt	24	27	4	101*	-6	100*	39*
O=C(COC(=O)c1cccs1)Nc1cccc(S(=O)(=O)NC2=NCCCCC2)c1	-11	17	-7	-17	-26	-10	nt	nt
O=c1nc2cccc3c2=c(/c1=C(\O)c1ccccc1)c1ccccc1c3=O	8	4	2	11	52*	2	28	nt
COc1ccc(-c2cccc(C3CC=CC4C3C(=O)N(Cc3ccccc3)C4c3ccc(OC)c(Cl)c3)c2)cc1 (centres undefined)	3	14	1	30	19	12	nt	nt
CCOc1cc(CNC(C)(C)CO)cc(Br)c1OCc1ccc(Cl)cc1Cl	-22	12	13	51	96*	nt	49*	37*
COc1ccc(/C=C2\SC(=S)N(CCCC(=O)Nc3ccc(C(=O)O)cc3)C2=O)cc1OC	0	15	-2	-11	8	20	nt	nt
COc1ccc(-c2n[nH]c(C)c2-c2ccc(Cl)cc2)c(O)c1OC	5	9	-10	-6	87*	34	73*	39*
O=C(O)c1cc2c(cc1Cl)N1CCCCCC1=NS2(=O)=O	23	10	-4	-6	19	-12	nt	nt
CCOc1ccc(N(C(=O)/C=C/C(=O)Nc2cc(C)on2)C(C(=O)NC2CCCC2)c2ccccc2C)cc1 (centres undefined)	5	5	nt	1	81*	nt	77*	27
C[n+]1ccccc1/C=C/c1ccc(C#N)cc1	1	nt	-5	-15	nt	-10	nt	nt
CN(C)CCn1cnc2c(c1=N)C(c1ccccc1)c1ccc3ccccc3c1O2 (centres undefined)	67	-2	21	36	98*	14	71*	40*
CCN(CC)CCNC1=NCCn2c1cc1cc(OC)ccc12	26	0	6	50	64*	16	64*	68*
Cc1cnn(-c2cc(N/N=C/c3ccc(F)cc3)ncn2)c1	-10	19	-6	15	52*	-12	42*	101*
COc1cc(-c2noc(C)c2C#Cc2ccc(N)cc2)cc(OC)c1OC	-4	9	25	33	89*	108*	70*	89*
COc1cccc2cc(C(=O)Nc3cc(C)cc(C)c3)/c(=N/NS(=O)(=O)c3ccccc3)oc12	-3	-5	-3	-1	78*	-9	8	nt
